For series [1], the system named is Rattus norvegicus. The experiment in a line: Inhibition of MetAP2 level in Sprague-Dawley rat lymph nodes assessed as free enzyme level at 0.3 mg/kg, po by ELISA. The class given is functional, organism-based. Set-up: dose 0.3 mg/kg. The method in brief: (§1)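 Male Sprague-Dawley rats (200-225 g, n=3 per group) were dosed once IV at 0.3 mg/kg or PO at 0.3 or 3.0 mg/kg, in 11% HPCD in water. Blood, liver, lung, thymus and pooled non-mesenteric lymph nodes were taken at ~24 h and lysed or homogenized with NP-40. Free MetAP2 was measured by ELISA and expressed as % of vehicle.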
On the technique in general: An ELISA detects its analyte on a solid surface through an enzyme-linked reagent.

Series [2] relates to Liver microsome. Put plainly: Metabolic stability in human liver microsomes assessed as retention time of ((3R,4S,5S,6R)-4-((2R,3R)-3-(((S)-3,3-dimethyloxiran-2-yl)methyl)-2-methyloxiran-2-yl)-5-methoxy-1-oxaspiro[2.5]octan-6-yl ((R)-1-amino-3-methyl-1-oxobutan-2-yl)carbamate) at 5 mM by LC/MS analysis. The class given is ADME. To be noted: 5000 µM. For orientation: Liver microsomes are a subcellular fraction often used to study metabolism.

Series [3] concerns the target Methionine aminopeptidase 2 (Homo sapiens) (UniProt P50579). Put plainly: Inhibition of human MetAP2 assessed as remaining enzyme activity after 1 hr. The method in brief:
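The hMetAP2 assay follows the fraction of active enzyme remaining during an 8 h incubation with inhibitor, relative to an enzyme-only control.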

The nature of series [4]: Metabolic stability in monkey liver microsomes assessed as retention time of ((3R,4S,5S,6R)-5-methoxy-4-((2R,3R)-2-methyl-3-(3-methylbut-2-en-1-yl)oxiran-2-yl)-1-oxaspiro[2.5]octan-6-yl ((R)-1-amino-3-hydroxy-3-methyl-1-oxobutan-2-yl)carbamate) at 5 mM by LC/MS analysis. Format: ADME, Macaca mulatta. To be noted: rhesus monkey, 5000 µM. The method in brief: (§2)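 Liver microsomes (pooled male/female) in 100 mM KPO4 pH 7.4 with PPI-2458 (5 mM stock), pre-incubated 5 min at 37°C, then 10 mM NADPH added; 20 min at 37°C with shaking. Time-zero and no-NADPH controls. Quenched with CH3CN; supernatant dried and redissolved in water. Analysed by LC-MS, ESI+ full scan 300–800 amu, C18 column, 10→50% B gradient.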

Series [5] is described as follows: AUC (0 to t hrs) in non-Hodgkin lymphoma patient at 15 mg, po alternate days for 21 days. Format: ADME, organism-based. The settings on record: human, in vivo. An outline of the steps: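 Oral PPI-2458 given every other day to lymphoma patients. Plasma sampled pre-dose and at 15 min, 30 min, 1, 2, 3, 4, 6, 8, 24 and 48 h after the first dose. Parent and metabolites were measured by LC-MS/MS after protein precipitation, evaporation and reconstitution. CL/F was computed only for parent and summed analytes. For metabolites, t1/2 is an apparent first-phase value.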

The subject of series [6] is CYP3A4 (Homo sapiens). Put plainly: Activity of human recombinant CYP3A4 assessed as ((3R,4S,5S,6R)-4-((2R,3R)-3-((E)-4-hydroxy-3-methylbut-2-en-1-yl)-2-methyloxiran-2-yl)-5-methoxy-1-oxaspiro[2.5]octan-6-yl((R)-1-amino-3-methyl-1-oxobutan-2-yl)carbamate) formation per pmol of enzyme.
Series [7] concerns Liver microsome. Put plainly: Metabolic stability in dog liver microsomes assessed as retention time of ((3R,4S,5S,6R)-4-((2R,3R)-3-((E)-4-hydroxy-3-methylbut-2-en-1-yl)-2-methyloxiran-2-yl)-5-methoxy-1-oxaspiro[2.5]octan-6-yl((R)-1-amino-3-methyl-1-oxobutan-2-yl)carbamate) at 5 mM by LC/MS analysis. Format: ADME, Canis lupus familiaris. To be noted: 5000 µM.
A further series has as its system CYP3A5 (Homo sapiens). The experiment in a line: Ratio of Vmax to Km for human recombinant CYP3A5 assessed as ((3R,4S,5S,6R)-4-((2R,3R)-3-(((R)-3,3-dimethyloxiran-2-yl)methyl)-2-methyloxiran-2-yl)-5-methoxy-1-oxaspiro[2.5]octan-6-yl ((R)-1-amino-3-methyl-1-oxobutan-2-yl)carbamate) formation. To be noted: recombinant enzyme.
The next series has as its target Cytochrome P450 3A4 (Homo sapiens, UniProt P08684). The experiment in a line: Inhibition of CYP3A4 activity in human liver microsomes using testosterone as a substrate by LC/MS analysis. Format: ADME.
Series [8] has as its system Rattus norvegicus. Put plainly: Inhibition of MetAP2 level in Sprague-Dawley rat thymus assessed as free enzyme level at 0.3 mg/kg, po by ELISA. The class given is functional, organism-based. Set-up: dose 0.3 mg/kg. The method in brief:
as §1

Series [9] deals with Liver microsome. Put plainly: Metabolic stability in rat liver microsomes assessed as retention time of ((3R,4S,5S,6R)-4-((2R,3R)-3-((E)-4-hydroxy-3-methylbut-2-en-1-yl)-2-methyloxiran-2-yl)-5-methoxy-1-oxaspiro[2.5]octan-6-yl((R)-1-amino-3-methyl-1-oxobutan-2-yl)carbamate) at 5 mM by LC/MS analysis. To be noted: 5000 µM. Format: ADME. An outline of the steps: as §2
Series [10] has as its system CYP3A4 (Homo sapiens). The experiment in a line: Activity of human recombinant CYP3A4 assessed as ((3R,4S,5S,6R)-4-((2R,3R)-3-(((R)-3,3-dimethyloxiran-2-yl)methyl)-2-methyloxiran-2-yl)-5-methoxy-1-oxaspiro[2.5]octan-6-yl ((R)-1-amino-3-methyl-1-oxobutan-2-yl)carbamate) formation. The settings on record: recombinant enzyme.
A further series concerns Liver. Put plainly: Metabolic stability in mouse liver microsomes assessed as retention time of ((3R,4S,5S,6R)-5-methoxy-4-((2R,3R)-2-methyl-3-(3-methylbut-2-en-1-yl)oxiran-2-yl)-1-oxaspiro[2.5]octan-6-yl ((R)-1-amino-3-hydroxy-3-methyl-1-oxobutan-2-yl)carbamate) at 5 mM by LC/MS analysis. The class given is ADME. To be noted: 5000 µM. The method in brief:
as §2

A short description of series [11]: Metabolic stability in monkey liver microsomes assessed as retention time of ((3R,4S,5S,6R)-4-((2R,3R)-3-(((S)-3,3-dimethyloxiran-2-yl)methyl)-2-methyloxiran-2-yl)-5-methoxy-1-oxaspiro[2.5]octan-6-yl ((R)-1-amino-3-methyl-1-oxobutan-2-yl)carbamate) at 5 mM by LC/MS analysis. Format: ADME, Macaca mulatta. To be noted: rhesus monkey, 5000 µM. An outline of the steps: as §2

In series [12] the test system is Rattus norvegicus. The experiment in a line: Inhibition of MetAP2 level in Sprague-Dawley rat lung assessed as free enzyme level at 0.3 mg/kg, po by ELISA. The class given is functional, organism-based. Also noted: dose 0.3 mg/kg. The method in brief:
as §1

Series [13] deals with Rattus norvegicus. Put plainly: Inhibition of MetAP2 level in Sprague-Dawley rat whole blood assessed as free enzyme level at 3 mg/kg, po by ELISA. The class given is functional, organism-based. Also noted: dose 3 mg/kg. An outline of the steps:
as §1

Series [14] deals with Rattus norvegicus. The experiment in a line: Inhibition of MetAP2 level in Sprague-Dawley rat lung assessed as free enzyme level at 3 mg/kg, po by ELISA. Format: functional, organism-based. Also noted: dose 3 mg/kg. The method in brief: as §1
A short description of series [15]: Metabolic stability in monkey liver microsomes assessed as retention time of ((3R,4S,5S,6R)-4-((2R,3R)-3-((E)-4-hydroxy-3-methylbut-2-en-1-yl)-2-methyloxiran-2-yl)-5-methoxy-1-oxaspiro[2.5]octan-6-yl((R)-1-amino-3-methyl-1-oxobutan-2-yl)carbamate) at 5 mM by LC/MS analysis. To be noted: rhesus monkey, 5000 µM. The class given is ADME, Macaca mulatta. The method in brief:
as §2

In series [16] the test system is Liver microsome. Put plainly: Metabolic stability in human liver microsomes assessed as retention time of ((3R,4S,5S,6R)-5-methoxy-4-((2R,3R)-2-methyl-3-(3-methylbut-2-en-1-yl)oxiran-2-yl)-1-oxaspiro[2.5]octan-6-yl ((R)-1-amino-3-hydroxy-3-methyl-1-oxobutan-2-yl)carbamate) at 5 mM by LC/MS analysis. The class given is ADME. The settings on record: 5000 µM. An outline of the steps: as §2

The values below come from ChEMBL document CHEMBL3526018, “Metabolites of PPI-2458, a selective, irreversible inhibitor of methionine aminopeptidase-2: structure determination and in vivo activity” (Drug Metab Dispos, 2013).

Active and inactive are the calls of the source. The rule behind the calls is not given here.

Chain of Methionine aminopeptidase 2 (Homo sapiens) (P50579 2-478 limits assumed): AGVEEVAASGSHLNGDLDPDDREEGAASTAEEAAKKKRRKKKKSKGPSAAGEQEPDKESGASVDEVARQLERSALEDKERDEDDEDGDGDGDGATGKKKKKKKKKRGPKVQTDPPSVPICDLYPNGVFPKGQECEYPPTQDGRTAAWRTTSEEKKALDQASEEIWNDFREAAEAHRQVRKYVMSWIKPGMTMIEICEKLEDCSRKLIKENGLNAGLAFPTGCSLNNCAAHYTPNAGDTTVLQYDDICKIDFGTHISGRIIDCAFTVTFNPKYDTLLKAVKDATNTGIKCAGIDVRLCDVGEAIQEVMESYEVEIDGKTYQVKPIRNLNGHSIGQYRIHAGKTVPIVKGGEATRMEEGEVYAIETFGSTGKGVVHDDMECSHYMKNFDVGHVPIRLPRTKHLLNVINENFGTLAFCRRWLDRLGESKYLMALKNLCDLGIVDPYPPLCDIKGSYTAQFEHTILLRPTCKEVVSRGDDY
Chain of Cytochrome P450 3A4 (P08684 whole entry): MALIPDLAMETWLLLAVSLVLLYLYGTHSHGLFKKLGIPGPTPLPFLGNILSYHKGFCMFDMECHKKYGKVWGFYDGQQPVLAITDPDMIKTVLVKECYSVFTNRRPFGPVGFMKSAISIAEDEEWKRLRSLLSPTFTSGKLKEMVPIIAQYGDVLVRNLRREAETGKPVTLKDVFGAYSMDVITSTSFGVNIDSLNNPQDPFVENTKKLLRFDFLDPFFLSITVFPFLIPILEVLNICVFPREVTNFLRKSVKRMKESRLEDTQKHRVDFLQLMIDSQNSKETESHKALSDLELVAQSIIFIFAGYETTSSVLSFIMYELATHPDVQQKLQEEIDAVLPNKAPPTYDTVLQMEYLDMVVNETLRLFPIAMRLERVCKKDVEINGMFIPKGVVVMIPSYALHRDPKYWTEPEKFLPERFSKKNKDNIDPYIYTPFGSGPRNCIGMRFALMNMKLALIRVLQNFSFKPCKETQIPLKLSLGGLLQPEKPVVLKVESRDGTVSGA

Take `CO[C@@H]1[C@H](OC(=O)N[C@@H](C(N)=O)C(C)C)CC[C@]2(CO2)[C@H]1[C@@]1(C)O[C@@H]1CC=C(C)C` [PPI-2458]: the inhibition entry in the series on Rattus norvegicus [1], in the series on Rattus norvegicus [8], in the series on Rattus norvegicus [12], in the series with Rattus norvegicus [13] and with Rattus norvegicus [14] was “Active” throughout. For the same compound, the Drug metabolism result (in the series with Liver microsome [2]; in series [4]; in the series on Liver microsome [7]; with Liver microsome [9]; in the series on Liver; in [11]) was “metabolite_detected” each time. Moreover, the Drug metabolism entry (in series [15]; in the series with Liver microsome [16]) was “metabolite_detected” throughout. Moreover, in series [3], the Activity was 12%. For the same compound, the area under the curve AUC(0-t) at 504 h in series [5] worked out at 43.9 ng·h/mL. For the same compound, the maximal velocity (Vmax) in the series on CYP3A4 (Homo sapiens) [6] was found to be 1.41 pmol/min. For the same compound, the Vmax/Km with CYP3A5 (Homo sapiens) amounted to 0.17 µL/min. This compound also showed a Ki on Cytochrome P450 3A4 of 287 µM. The Km in the series with CYP3A4 (Homo sapiens) [10] came out at 17 µM.

The term AUC(0-t) denotes the area under the concentration-time curve up to a stated or last time point. In general, Vmax refers to the top rate of the reaction or transport when substrate is in excess. Broadly, the Ki is the equilibrium dissociation constant of an inhibitor or competing ligand from its target. For orientation: Km means the concentration of substrate that gives half-maximal velocity.
